Data as given in paper PMC3870591 (Human immunology, 2013).
Marks after values point to notes of the source that are not given here.

Key:
[1] = molecular target: DQA1*01:01; DQB1*05:01 (Homo sapiens, UniProt P01909+P01920, A157S/A45G/A70V/C70R/D89V/E106S/E118A/E183D/E77G/F83G/G63E/H151Q/H199R/H252R/H253Q/I129T/I235V/I88M/INS77G/K197Q/L107V/L117V/L119Y/L178F/L71W/L74F/L85Q/L91A/L98M/M46L/N214S/P87R/Q116E/Q256R/Q57E/Q76K/R102G/R240Q/R75S/R78G/S102Y/S185I/S41F/S97I/T103A/T109R/T121G/T122I/T172A/T86R/V148I/V68A/V73E/Y34C/Y58G/Y62H); test: REVEAL MHC-peptide binding assay; conditions: HLA DQB1*05:01; percentage of signal of positive control peptide
How it was run: (§1)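 Overlapping 15-mer peptides (3-residue offset) spanning brown shrimp tropomyosin (Q3Y8M6) were tested in the REVEAL assay. It detects peptide-stabilised, natively folded MHC class II complexes via a labeled antibody. Scores at 0 and 24 h are expressed as % of signal from an allele-specific known T-cell epitope positive control. An intermediate-affinity control peptide verified assay performance. A score of ≥10% counted as a good binder.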

[2] = molecular target: DRB1*13:01 (Homo sapiens, UniProt P01903+P01911, A100E/A169T/K41T/L162R/M171V/P40S/Q125H/Q178H/Q39Y/Q99D/R42S/S66N/T262R/W38E/Y61H); test: REVEAL MHC-peptide binding assay; conditions: HLA DRB1*13:01; percentage of signal of positive control peptide
How it was run: as §1

[3] = molecular target: DRB1*03:01 (Homo sapiens, UniProt P01903+P01911, A100K/A102G/A103R/A169T/F55Y/I96L/K41T/L162R/M171V/P40S/Q125H/Q178H/Q39Y/R42S/S66N/T106N/T262R/W38E/Y61H); test: REVEAL MHC-peptide binding assay; conditions: HLA DRB1*03:01; percentage of signal of positive control peptide
How it was run: as §1

[4] = molecular target: DQA1*05:01; DQB1*02:01 (Homo sapiens, UniProt P01909+P01920, A45G/A70V/D89A/E106A/E77G/E98D/H199R/L107V/N214S/P84L/P87L/T103K/T109R/T172A/T60S/V78E/V99I/Y58L/Y62S/Y69I/Y79F); test: REVEAL MHC-peptide binding assay; conditions: HLA DQB1*02:01; percentage of signal of positive control peptide
How it was run: as §1

[5] = molecular target: DRB1*04:01 (Homo sapiens, UniProt P01903+P01911, A100K/A169T/F76Y/I96L/K127E/L162R/M171V/N62H/P40V/Q125Y/R42H/S133A/S149N/S66Y/V115G/V209L/W38E); test: REVEAL MHC-peptide binding assay; conditions: HLA DRB1*04:01; percentage of signal of positive control peptide
How it was run: as §1

[6] = molecular target: DQA1*03:01; DQB1*03:02 (Homo sapiens, UniProt P01909+P01920, A209T/A45G/C70Q/D89A/DUP78-78/E183D/E77G/F237L/G63E/H199R/I129T/K197E/L178F/L74F/L98V/Q57E/Q76R/S185I/S97I/T217I/T49S/V73L/Y58L); test: REVEAL MHC-peptide binding assay; conditions: HLA DQB1*03:02; percentage of signal of positive control peptide
How it was run: as §1

[7] = molecular target: DRB1*11:01 (Homo sapiens, UniProt P01903+P01911, A100R/A169T/A87E/I96F/K41T/L162R/M171V/P40S/Q125H/Q178H/Q39Y/Q99D/R42S/S66Y/T262R/V115G/W38E); test: REVEAL MHC-peptide binding assay; conditions: HLA DRB1*11:01; percentage of signal of positive control peptide
How it was run: as §1

[8] = molecular target: DRB1*07:01 (Homo sapiens, UniProt P01903+P01911, A100R/A102G/A103Q/D57E/D86V/E43K/F76Y/K127E/L162R/M171V/P40G/Q125H/Q99D/R33Q/R42Y/R54Q/S133A/S66F/T210M/V115G/Y107V/Y59L/Y89S); test: REVEAL MHC-peptide binding assay; conditions: HLA DRB1*07:01; percentage of signal of positive control peptide
How it was run: as §1

[9] = tested on: Peripheral blood mononuclear cells (PBMC); test: Tritiated thymidine proliferation assay; format: cell-based, human
[10] = tested on: CD4 T cells; test: CFSE CD4 T cell proliferation assay; format: cell-based, human
[11] = molecular target: DRB1*15:01 (Homo sapiens, UniProt P01903+P01911); test: REVEAL MHC-peptide binding assay; conditions: HLA DRB1*15:01; percentage of signal of positive control peptide
How it was run: as §1

[12] = molecular target: DRB1*09:01 (Homo sapiens, UniProt P01903+P01911, A100R/A103E/D57H/D86V/F55Y/F60I/F76Y/I96F/K127E/L162R/M171V/P40D/Q125H/Q99R/R33Q/R42F/S133A/S66N/T210M/V115G/W38K/Y107V/Y59G/Y89S); test: REVEAL MHC-peptide binding assay; conditions: HLA DRB1*09:01; percentage of signal of positive control peptide
How it was run: as §1

[13] = molecular target: DRB1*10:01 (Homo sapiens, UniProt P01903+P01911, A100R/A169T/D57E/F55L/F60V/F69Y/F76Y/I96L/L162R/M171V/P40V/Q260P/Q39E/Q99R/R195Q/R42F/S149N/S66Y/T210M/V115G/V67A/W38E/Y59R/Y61H); test: REVEAL MHC-peptide binding assay; conditions: HLA DRB1*10:01; percentage of signal of positive control peptide
How it was run: as §1

[14] = tested on: MHC class II alleles; test: REVEAL MHC-peptide binding assay; set-up: species or system human; conditions: % of the positive control; allele not given
How it was run: as §1

2: tropomyosin-derived 15-mer IKKKMQAMKLEKDNA [Peptide 2]
Binding score [1]: 13.94%
Binding score [2]: 26.06%

57: tropomyosin-derived 15-mer LAMVEADLERAEERA [Peptide 57]
Binding score [3]: 19.46%

4: tropomyosin-derived 15-mer AMKLEKDNAMDRADT [Peptide 4]
Binding score [3]: 74.69%

8: tropomyosin-derived 15-mer ADTLEQQNKEANNRA [Peptide 8]
Binding score [4]: 20.74%

74: tropomyosin-derived 15-mer AYKEQIKTLTNKLKA [Peptide 74]
Binding score [1]: 14.73%
Binding score [5]: 41.94%
Binding score [6]: 19.28%
Binding score [7]: 10.94%
Binding score [8]: 74.20%

Tetanus Toxoid
Proliferative T cell response by tritiated-thymidine incorporation [9]: much higher proliferative responses
CD4 T cell proliferation (CFSE) [10]: much greater level of CD4 T cell proliferation

53: tropomyosin-derived 15-mer EADRKYDEVARKLAM [Peptide 53]
Binding score [7]: 13.67%

3: tropomyosin-derived 15-mer KMQAMKLEKDNAMDR [Peptide 3]
Binding score [5]: 23.52%

1: tropomyosin-derived 15-mer MDAIKKKMQAMKLEK [Peptide 1]
Binding score [6]: 35.20%
Binding score [7]: 18.74%
Binding score [11]: 14.02%

76: tropomyosin-derived 15-mer KTLTNKLKAAEARAE [Peptide 76]
Binding score [12]: 89.92%
Binding score [13]: 37.57%

66: tropomyosin-derived 15-mer ELRVVGNNLKSLEVS [Peptide 66]
Binding score [5]: 25.05%
Binding score [4]: 24.15%

49: tropomyosin-derived 15-mer ENQLKEARFLAEEAD [Peptide 49]
Binding score [1]: 19.65%

36: tropomyosin-derived 15-mer LNTATTKLAEASQAA [Peptide 36]
Binding score [5]: 43.87%

10: tropomyosin-derived 15-mer QNKEANNRAEKSEEE [Peptide 10]
Binding score [4]: 25.17%

18: tropomyosin-derived 15-mer QLENDLDQVQESLLK [Peptide 18]
Binding score (relative binding affinity) [14]: ≤ 10%
Binding score [5]: 9.10 ^a %

54: tropomyosin-derived 15-mer RKYDEVARKLAMVEA [Peptide 54]
Binding score [6]: 7.98 ^a %

15: tropomyosin-derived 15-mer VHNLQKRMQQLENDL [Peptide 15]
Binding score [7]: 11.01%

43: tropomyosin-derived 15-mer RKVLENRSLSDEERM [Peptide 43]
Binding score (relative binding affinity) [14]: ≤ 10%
Binding score [1]: 7.11 ^a %

58: tropomyosin-derived 15-mer VEADLERAEERAETG [Peptide 58]
Binding score [13]: 39.12%

24: tropomyosin-derived 15-mer QLVEKDKALSNAEGE [Peptide 24]
Binding score [3]: 45.59%
Binding score [5]: 20.62%

63: tropomyosin-derived 15-mer ESKIVELEEELRVVG [Peptide 63]
Binding score [3]: 29.06%

13: tropomyosin-derived 15-mer EKSEEEVHNLQKRMQ [Peptide 13]
Binding score [8]: 26.79%

80: tropomyosin-derived 15-mer RAEFAERSVQKLQKE [Peptide 80]
Binding score (relative binding affinity) [14]: ≤ 10%
Binding score [1]: 9.26 ^a %

34: tropomyosin-derived 15-mer ERSEERLNTATTKLA [Peptide 34]
Binding score [1]: 22.67%

7: tropomyosin-derived 15-mer MDRADTLEQQNKEAN [Peptide 7]
Binding score [5]: 22.16%

51: tropomyosin-derived 15-mer ARFLAEEADRKYDEV [Peptide 51]
Binding score [3]: 15.03%
Binding score [5]: 11.06%

21: tropomyosin-derived 15-mer QESLLKANIQLVEKD [Peptide 21]
Binding score [12]: 8.32 ^a %

29: tropomyosin-derived 15-mer VAALNRRIQLLEEDL [Peptide 29]
Binding score [2]: 19.31%
Binding score [7]: 22.35%

5: tropomyosin-derived 15-mer LEKDNAMDRADTLEQ [Peptide 5]
Binding score [3]: 66.31%
